ChEMBL document CHEMBL1255227, “Novel pyridylmethylamines as highly selective 5-HT(1A) superagonists” (J Med Chem, 2010)

Experiments:
[1] = target: T1, 5-hydroxytryptamine receptor 1A (Homo sapiens, UniProt P08908); test: Intrinsic activity at human 5-HT1A receptor expressed in CHO cells assessed as increase of serotonin-induced [35S]GTPgammaS binding; format: functional, cell-based
T1 sequence (P08908 whole entry): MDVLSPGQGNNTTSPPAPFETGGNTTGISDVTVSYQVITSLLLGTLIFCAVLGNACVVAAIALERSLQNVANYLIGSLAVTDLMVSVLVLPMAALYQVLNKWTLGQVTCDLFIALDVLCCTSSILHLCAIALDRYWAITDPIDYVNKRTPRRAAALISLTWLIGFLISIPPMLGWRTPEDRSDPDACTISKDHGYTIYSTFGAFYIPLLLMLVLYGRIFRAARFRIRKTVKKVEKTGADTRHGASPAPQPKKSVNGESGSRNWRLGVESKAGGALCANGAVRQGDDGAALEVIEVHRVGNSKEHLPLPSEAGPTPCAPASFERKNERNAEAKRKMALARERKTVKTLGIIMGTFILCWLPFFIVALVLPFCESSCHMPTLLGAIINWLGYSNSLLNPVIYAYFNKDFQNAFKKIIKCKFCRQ
In short: (§1)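 Membranes from CHO cells stably expressing human 5-HT1A were incubated with 0.1 nM [35S]GTPγS and test compound at eight concentrations (0.01-10000 nM), in hexaduplicate. Values come from a mean curve of four experiments. Emax is expressed relative to the maximal serotonin effect.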

[2] = target: T2, 5-hydroxytryptamine receptor 1A (Homo sapiens) (UniProt P08908); test: Intrinsic activity at human 5-HT1A receptor expressed in CHO cells assessed as increase of serotonin-induced [35S]GTPgammaS binding relative to serotonin; format: functional, cell-based; in short: as §1
T2 sequence (whole entry): T1 sequence (P08908 whole entry)

[3] = Displacement of [3H]WAY-100635 from 5-HT1A receptor in pig cortex membranes; format: cell membranes, Sus scrofa

Row | Compound | EC50 [1] | Emax [2] | Ki [3]
1 | Cc1ccc(CNCC2(F)CCN(C(=O)c3sccc3C)CC2)nc1 | 35 nM | 96% | 26 nM
2 | CSc1ccc(C(=O)N2CCC(F)(CNCc3ccc(C)cn3)CC2)s1 | 54 nM | 91% | 18 nM
3 | Cc1ccc(CNCC2(F)CCN(C(=O)c3sccc3Br)CC2)nc1 | 20 nM | 104% | 32 nM
4 | Cc1ccc(CNCC2(F)CCN(C(=O)c3cc4ccc3CCc3ccc(cc3)CC4)CC2)nc1 | – | – | 320 nM
5 | Cc1ccc(CNCC2(F)CCN(C(=O)C34CC5CC(C)(CC(Br)(C5)C3)C4)CC2)nc1 (stereo unspecified) | – | – | 460 nM
6 | Cc1ccc(CNCC2(F)CCN(C(=O)c3ccccc3)CC2)nc1 | 13 nM | 96% | 15 nM
7 | Cc1ccc(CNC[C@@]2(O)C[C@H]3CC[C@@H](C2)N3C(=O)c2ccccc2)nc1 (stereo in doubt; 34) [listing 1 of 2 here] | – | 113% | –
8 | Cc1ccc(CNCC2(F)CCN(C(=O)C34CC5CC(CC(Cl)(C5)C3)C4)CC2)nc1 | 48 nM | 91% | 92 nM
9 | Cc1ccc(CNCC2(F)CCN(C(=O)c3cc4ccccc4[nH]3)CC2)nc1 | – | – | 94 nM
10 | Cc1ccc(CNCC2(O)CC3CCC(C2)N3C(=O)c2ccc(F)c(Cl)c2)nc1 (stereo unspecified) | 18 nM | 121% | 17 nM
11 | Cc1ccc(CNCC2(F)CCN(C(=O)c3ccc4[nH]cnc4c3)CC2)nc1 | – | – | 3500 nM
12 | Cc1ccc(CNC[C@@]2(O)C[C@H]3CC[C@@H](C2)N3C(=O)c2ccccc2)nc1 (stereo in doubt; 38) [listing 1 of 2 here] | – | < 10% | –
13 | Cc1ccc(CNCC2(F)CCN(C(=O)c3cc(Br)c(Br)o3)CC2)nc1 | – | – | 8.9 nM
14 | Cc1ccc(CNCC2(F)CCN(C(=O)c3ccc(-c4ccccn4)s3)CC2)nc1 | – | – | 470 nM
15 | Cc1ccc(CNCC2(F)CCN(C(=O)c3cc4ccccc4[te]3)CC2)nc1 | 36 nM | 46% | 51 nM
16 | Cc1ccc(CNCC2(F)CCN(C(=O)C34CC5CC(CC(C5)C3)C4)CC2)nc1 | 11 nM | 98% | 17 nM
17 | Cc1ccc(CNCC2(F)CCN(C(=O)c3cnn4ccccc34)CC2)nc1 | 310 nM | 96% | 93 nM
18 | Cc1ccc(CNCC2(F)CCN(C(=O)c3cc(C)cs3)CC2)nc1 | 20 nM | 101% | 8.3 nM
19 | Cc1ccc(CNCC2(F)CCN(C(=O)c3sc(Br)c4c3OCCO4)CC2)nc1 | 63 nM | 102% | 32 nM
20 | Cc1ccc(CNC[C@@]2(O)C[C@H]3CC[C@@H](C2)N3C(=O)c2ccccc2)nc1 (stereo in doubt; 38) [listing 2 of 2 here] | – | – | 63 nM
21 | Cc1ccc(CNC[C@@]2(O)C[C@H]3CCC[C@@H](C2)N3C(=O)c2ccccc2)nc1 (stereo in doubt; 41) | – | – | 150 nM

Row | Compound | EC50 [1] | Emax [2] | Ki [3]
22 | Cc1ccc(CNCC2(F)CCN(C(=O)c3ccsc3)CC2)nc1 | 12 nM | 95% | 27 nM
23 | Cc1ccc(CNCC2(O)CCN(C(=O)c3ccc(F)c(Cl)c3)CC2)nc1 | 6.6 nM | 109% | 11 nM
24 | Cc1ccc(CNCC2(F)CC3CCC(C2)N3C(=O)c2ccc(F)c(Cl)c2)nc1 (stereo unspecified) | – | – | 110 nM
25 | Cc1ccc(CNC[C@@]2(O)C[C@H]3CCC[C@@H](C2)N3C(=O)c2ccccc2)nc1 (stereo in doubt; 43) | – | – | 1600 nM
26 | Cc1ccc(CNCC2(F)CCN(C(=O)c3ccc4[nH]ccc4c3)CC2)nc1 | 100 nM | 94% | 380 nM
27 | Cc1ccc(CNCC2(F)CCN(C(=O)c3ccccc3-c3ccccc3)CC2)nc1 | – | – | 330 nM
28 | Cc1ccc(CNCC2(F)CCN(C(=O)c3cc4ccccc4s3)CC2)nc1 | 240 nM | 116% | 190 nM
29 | COc1cscc1C(=O)N1CCC(F)(CNCc2ccc(C)cn2)CC1 | 99 nM | 93% | 56 nM
30 | Cc1ccc(CNCC2(O)CC3CCC(C2)N3C(=O)c2ccsc2)nc1 (stereo unspecified) | 32 nM | 101% | 43 nM
31 | Cc1ccc(CNCC2(F)CCN(C(=O)c3cccc(-c4ccccc4)c3)CC2)nc1 | – | – | 69 nM
32 | Cc1ccc(CNCC2(F)CCN(C(=O)c3cc4ccccn4n3)CC2)nc1 | 93 nM | 80% | 180 nM
33 | Cc1ccc(CNCC2(F)CCN(C(=O)c3ccc(F)s3)CC2)nc1 | – | – | 35 nM
34 | Cc1ccc(CNCC2(F)CCN(C(=O)C34CC5CC(CC3C5)C4)CC2)nc1 | 47 nM | 96% | 11 nM
35 | Cc1ccc(CNCC2(F)CCN(C(=O)c3cc4cc(Br)ccc4s3)CC2)nc1 | – | – | 220 nM
36 | Cc1ccc(CNCC2(F)CCN(C(=O)c3ccc(-c4cccs4)s3)CC2)nc1 | – | – | 420 nM
37 | Cc1ccc(CNCC2(F)CCN(C(=O)c3ccc4ccccc4c3)CC2)nc1 | 52 nM | 110% | 15 nM
38 | Cc1ccc(CNCC2(F)CCN(C(=O)c3sccc3-n3cccc3)CC2)nc1 | – | – | 360 nM
39 | Cc1ccc(CNCC2(F)CCN(C(=O)C34CCCC(CCC3)C4)CC2)nc1 | 26 nM | 96% | 19 nM
40 | Cc1ccc(CNCC2(F)CCN(C(=O)c3ccc(-c4ccccc4)cc3)CC2)nc1 | – | – | 300 nM
41 | Cc1ccc(CNCC2(F)CCN(C(=O)c3cc4ccccc4o3)CC2)nc1 | 34 nM | 87% | 64 nM
42 | Cc1ccc(CNCC2(F)CCN(C(=O)c3ccc(-c4ccccc4)s3)CC2)nc1 | – | – | 500 nM

Row | Compound | EC50 [1] | Emax [2] | Ki [3]
43 | Cc1ccc(CNCC2(F)CCN(C(=O)c3cc4sccc4s3)CC2)nc1 | 130 nM | 100% | 37 nM
44 | Cc1ccc(CNCC2(F)CC3CCC(C2)N3C(=O)c2ccccc2)nc1 (stereo unspecified) | – | – | 340 nM
45 | Cc1ccc(CNCC2(F)CCN(C(=O)c3ccsc3Br)CC2)nc1 | – | – | 16 nM
46 | Cc1ccc(CNCC2(F)CCN(C(=O)c3ccoc3)CC2)nc1 | 240 nM | 99% | 182 nM
47 | Cc1ccc(CNCC2(F)CCN(C(=O)c3scc4c3CCCC4)CC2)nc1 | 86 nM | 104% | 20 nM
48 | Cc1ccc(CNC[C@@]2(O)C[C@H]3CC[C@@H](C2)N3C(=O)c2ccccc2)nc1 (stereo in doubt; 34) [listing 2 of 2 here] | 270 nM | – | 100 nM
49 | CCC12CC3CC(C1)CC(C(=O)N1CCC(F)(CNCc4ccc(C)cn4)CC1)(C3)C2 | – | – | 29 nM
50 | Cc1ccc(CNCC2(F)CCN(C(=O)c3cc4ccsc4s3)CC2)nc1 | 39 nM | 103% | 46 nM
51 | Cc1ccc(CNCC2(F)CCN(C(=O)C34CC5CC(C3)CC(C(F)(F)C(F)C(F)(F)F)(C5)C4)CC2)nc1 (stereo unspecified) | – | – | 1300 nM
52 | Cc1ccc(CNCC2(F)CCN(C(=O)c3cc[nH]n3)CC2)nc1 | – | – | 910 nM
53 | Cc1ccc(CNCC2(F)CCN(C(=O)C34CC5CC(CC(Br)(C5)C3)C4)CC2)nc1 | – | – | 120 nM
54 | Cc1ccc(CNCC2(F)CCN(C(=O)c3ccc[nH]3)CC2)nc1 | – | – | 660 nM
55 | Cc1ccc(CNCC2(F)CCN(C(=O)c3ccc4[nH]nnc4c3)CC2)nc1 | – | – | 910 nM
56 | Cc1ccc(CNCC2(F)CCN(C(=O)c3cc(Br)c(Br)s3)CC2)nc1 | – | – | 4.8 nM
57 | Cc1ccc(CNCC2(F)CCN(C(=O)C34CC5CC(C)(CC(C)(C5)C3)C4)CC2)nc1 | – | – | 470 nM
58 | Cc1ccc(CNCC2(F)CCN(C(=O)C3CCc4ccccc4C3)CC2)nc1 (stereo unspecified) | – | – | 160 nM
59 | Cc1ccc(CNCC2(O)CCN(C(=O)c3ccccc3)CC2)nc1 | – | – | 79 nM
60 | Cc1ccc(CNCC2(F)CCN(C(=O)c3ccc(-c4csc(C)n4)s3)CC2)nc1 | – | – | 450 nM
61 | Cc1ccc(CNCC2(F)CC3CCC(C2)N3C(=O)c2ccsc2)nc1 (stereo unspecified) | – | – | 260 nM
62 | Cc1ccc(CNCC2(O)CCN(C(=O)c3ccsc3)CC2)nc1 | – | – | 120 nM
63 | Cc1ccc(CNCC2(F)CCN(C(=O)c3coc(Br)c3)CC2)nc1 | – | – | 26 nM
